Results: article PMC3177973 (Biochemistry, 2011)

Legend:
α-synuclein [1] = biological target: T1, α-synuclein (Homo sapiens, UniProt P37840); details: similar effect as WW2; cited from earlier work
α-synuclein [2] = biological target: T1, α-synuclein; experiment: TEM imaging of α-syn aggregation assays; type: biochemical; details: 2 molar equivalents; images after 16–24 hrs; AA = amorphous aggregates
Summary of the method: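 Full-length 140-residue α-syn was expressed in E. coli BL21(DE3) and purified by anion exchange. It was used at 100 μM in 20 mM Tris-HCl pH 7.5, at 37 °C with vigorous stirring, with or without peptide. HFIP was added to 1.5 vol-% to start aggregation. After 16–24 h, a freshly agitated 5 μL aliquot was adsorbed on formvar/carbon-coated copper grids, negatively stained with 2% uranyl acetate and imaged by TEM.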

α-synuclein [3] = biological target: T1, α-synuclein; experiment: α-syn aggregation assay, CD spectroscopy; type: biochemical; details: 2 molar equivalents; for β CD signal, % β, α-syn assay: at 16 h (no time printed for MrH3b); for Effect on course, onset or lag time of α-syn aggregation (in words): monitored by CD and ThT
Summary of the method: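 Recombinant full-length α-syn was expressed in E. coli BL21(DE3) and used at 100 μM in 20 mM Tris-HCl pH 7.5. Aggregation was started by HFIP addition (1.5 vol-% final) under continuous stirring at 37 °C, with or without inhibitor peptide and without ThT. Every 2–4 h, a 5 μL aliquot was diluted into 195 μL of 1.5% HFIP buffer (2.5 μM α-syn). Spectra were recorded in 0.1 cm cells to follow the random coil-to-β transition, corrected for inhibitor contribution.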

Fibril Morphology (TEM), α-syn (α-synuclein [2])	Time by which β CD signal appears, α-syn assay (α-synuclein [3])	β CD signal, % β, α-syn assay (α-synuclein [3]) [%]	β CD signal, α-syn assay (in words) (α-synuclein [3]; 100 μM α-syn, 1.5 vol-% HFIP)	Compound	Excess of inhibitor required for non-amyloid α-syn aggregates (α-synuclein [1]) [fold excess]	Effect on course, onset or lag time of α-syn aggregation (in words) (α-synuclein [3])
–	–	–	–	O=C(O[C@@H]1Cc2c(O)cc(O)cc2O[C@@H]1c1cc(O)c(O)c(O)c1)c1cc(O)c(O)c(O)c1 [EGCG, (−)-epigallocatechin-3-gallate]	5	–
Normal	β signal within 6 h, 100% 16 h hours	100	–	Ac-KIVTSAK [ssMrH]	–	no effects on the course of α-syn aggregation
Normal + AA	–	80	Helical at 4–6 hours 80 % β at 16 h	KKLTVWI [ssW]	–	delays aggregation (as monitored by CD)
